Data on nine compounds can be found in publication PMC8245912 (Acta Pharmaceutica Sinica. B, 2020).

For series [1], the system named is MCF-7 (breast cancer) cells. The series is described as follows: CCK-8 antiproliferative assay, MCF-7. The format is cell-based. The conditions noted are these: Homo sapiens, MCF7, read-out: IC50 MCF-7. Background: Formazan colour is commonly taken as a measure of viable cells.
Another series addresses MDM2 (Homo sapiens, UniProt Q00987). The series is described as follows: Western blotting of MDM2 degradation in A549 cells. It is filed as cell-based. The settings on record: for MDM2 degradation (result in words): Western blotting, Fig. 2B.
For another series, the system named is HCT116 (P53‒) cells. Put plainly: CCK-8 assay, P53-deleted HCT116. It is filed as cell-based. The conditions noted are these: Homo sapiens, HCT-116, read-out: IC50 HCT116 (P53‒).
Another series relates to HCT116 (P53+) cells. Put plainly: CCK-8 assay, P53-wild HCT116. The format is cell-based. The conditions noted are these: Homo sapiens, HCT-116, read-out: IC50 HCT116 (P53+).
Another series deals with Caco-2 cells. It is filed as in vitro ADME.
The subject of series [2] is HCT116 (colon cancer) cells. The series is described as follows: CCK-8 antiproliferative assay, HCT116. The format is cell-based. The settings on record: Homo sapiens, HCT-116, read-out: IC50 HCT116.
The next series deals with MDM2‒P53 (Homo sapiens, UniProt Q00987). The series is described as follows: fluorescence polarization. The format is binding. The conditions noted are these: for Ki: MDM2‒P53 Ki, FP binding assay, Table 1. For orientation: In fluorescence polarisation assays a small probe gives low polarisation when free and higher when bound to something large.
Series [3] has as its system HepG2 (liver cancer) cells. Put plainly: CCK-8 antiproliferative assay, HepG2. It is filed as cell-based. The settings on record: Homo sapiens, HepG2, read-out: IC50 HepG2.
Another series deals with P53. The series is described as follows: Western blotting of P53 expression in A549 cells. It is filed as cell-based, human. In general terms: Immunoblotting shows a protein as a band on a membrane.
The subject of the next series is A549 cells. Put plainly: apoptosis assay, flow cytometry with Annexin V/PI double staining. The format is cell-based, human. The conditions noted are these: for apoptosis: 5.0 μmol/L, 24 h treatment.
For another series, the system named is A549 (lung cancer) cells. Put plainly: CCK-8 antiproliferative assay, A549. The format is cell-based. The conditions noted are these: Homo sapiens.
For another series, the system named is A549 xenograft. The series is described as follows: in vivo A549 xenograft assay. Details: species or system mouse. The conditions noted are these: A549 xenograft nude mice, intraperitoneal 20 mg/kg twice-daily, 21 days. In outline: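 Female BALB/c nude mice (6–7 weeks, 18–20 g) received 5.0 × 10^6 A549 cells subcutaneously in the flank. At mean tumour volume 100 mm3 they were randomised, 5 per group. Intraperitoneal dosing ran twice daily for 21 days; vehicle was normal saline. Calipers measured tumours every three days: V = A×B²/2, TGI = (1 − Vtreat/Vcontrol) × 100. Analysis used mean ± SEM and one-way ANOVA.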

Setting [4] is: A549, 72 h, read-out: IC50 A549.

Like-named read-outs stand apart in the source and are kept apart here. Peptide text beside a SMILES is read from it. * marks the point of attachment. Cbz = O=C(OCc1ccccc1)*

Broadly, the IC50 is the concentration that gives 50% inhibition. `CCOc1cc(C(C)(C)C)ccc1C1=N[C@@H](c2ccc(Cl)cc2)[C@@H](c2ccc(Cl)cc2)N1C(=O)N1CCN(CC(=O)NCCOCCOCCOCCNC(=O)CN2CCN(C(=O)N3C(c4ccc(C(C)(C)C)cc4OCC)=N[C@@H](c4ccc(Cl)cc4)[C@H]3c3ccc(Cl)cc3)CC2=O)C(=O)C1` (relative stereo) [Compound 11a, N,N′-(((Oxybis(ethane-2,1-diyl))bis(oxy))bis(ethane-2,1-diyl))bis(2-(4-(2-(4-(tert-butyl)-2-ethoxyphenyl)-cis-4,5-bis(4-chlorophenyl)-4,5-dihydro-1H-imidazole-1-carbonyl)-2-oxopiperazin-1-yl)acetamide)]: the concentration for half-maximal inhibition (IC50) was 2.9 ± 0.6 µM in series [1]; greater than 50 µM in the series with HCT116 (P53‒) cells; 1.9 ± 0.67 µM in the series with HCT116 (P53+) cells; 1.9 ± 0.11 µM in series [2]; 3.3 ± 0.31 µM in series [3]; 1 ± 0.1 µM in the series with A549 (lung cancer) cells (setting [4]). Besides, the IC50 in the series with A549 (lung cancer) cells (A549, read-out: IC50 A549) was determined as 1.4 ± 0.31 µM. At MDM2 (2 μmol/L, 24 h), this compound yielded an MDM2 degradation greater than 95%. The “MDM2 degradation rescue by proteasome inhibitor MG132 (result in words)” value at MDM2 (Fig. 4F) is “MG132 blocked the MDM2 degradation”. At MDM2, the “MDM2 degradation (result in words)” value is “dose-dependently induced MDM2 protein cleavage”. Also, the “time at which depletion of MDM2 was observed” value on MDM2 (time course degradation, Fig. 4D) is listed as no more than 2 h. In the series with Caco-2 cells, the “cellular permeability (result in words)” value was “low permeability”. The “fold more potent MDM2‒P53 competitive binding than positive control 1” value at MDM2‒P53 (ratio of Ki vs compound 1) is roughly 1.5 fold. The “P53 protein expression (result in words)” value in the series with P53 is listed as “increased the P53 protein expression”. Further, the “apoptosis in combination with MG132” value with A549 cells (A549 cells, 5.0 μmol/L compound + MG132 0.2 μmol/L) worked out at 15.81%. This compound gave an apoptosis in the series on A549 cells (A549 cells) of 23.49%.
What is called Ki is the equilibrium dissociation constant of an inhibitor or competing ligand from its target. A low value points to a stronger hold on the target. For `CCOc1cc(C(C)(C)C)ccc1C1=N[C@@H](c2ccc(Cl)cc2)[C@@H](c2ccc(Cl)cc2)N1C(=O)N1CCN(CC(=O)NCCOCCNC(=O)CN2CCN(C(=O)N3C(c4ccc(C(C)(C)C)cc4OCC)=N[C@@H](c4ccc(Cl)cc4)[C@H]3c3ccc(Cl)cc3)CC2=O)C(=O)C1` (relative stereo) [Compound 11c, N,N′-(Oxybis(ethane-2,1-diyl))bis(2-(4-(2-(4-(tert-butyl)-2-ethoxyphenyl)-cis-4,5-bis(4-chlorophenyl)-4,5-dihydro-1H-imidazole-1-carbonyl)-2-oxopiperazin-1-yl)acetamide)], the IC50 worked out at 14 ± 3.7 µM in series [1], 7.4 ± 2.1 µM in series [2], 12 ± 3.7 µM in series [3] and 9.3 ± 1.7 µM in the series on A549 (lung cancer) cells (setting [4]). On MDM2‒P53, the inhibition constant (Ki) was determined as 12 ± 1.9 µM.
With `CCOc1cc(C(C)(C)C)ccc1C1=N[C@@H](c2ccc(Cl)cc2)[C@@H](c2ccc(Cl)cc2)N1C(=O)N1CCN(CC(=O)NCCOCCOCCNC(=O)CN2CCN(C(=O)N3C(c4ccc(C(C)(C)C)cc4OCC)=N[C@@H](c4ccc(Cl)cc4)[C@H]3c3ccc(Cl)cc3)CC2=O)C(=O)C1` (relative stereo) [Compound 11b, N,N′-((Ethane-1,2-diylbis(oxy))bis(ethane-2,1-diyl))bis(2-(4-(2-(4-(tert-butyl)-2-ethoxyphenyl)-cis-4,5-bis(4-chlorophenyl)-4,5-dihydro-1H-imidazole-1-carbonyl)-2-oxopiperazin-1-yl)acetamide)], the IC50 in [1] was 4.9 ± 0.2 µM; in series [2] it was 3.9 ± 1.6 µM; in series [3], 7.3 ± 0.52 µM; in the series with A549 (lung cancer) cells (setting [4]) it was 6.6 ± 1 µM. In addition, at MDM2‒P53, the inhibitory constant (Ki) is 1.8 ± 0.94 µM.
The matching figures for `CCOc1cc(C(C)(C)C)ccc1C1=N[C@@H](c2ccc(Cl)cc2)[C@@H](c2ccc(Cl)cc2)N1C(=O)N1CCN(C(=O)CCCCCCCC(=O)N2CCN(C(=O)N3C(c4ccc(C(C)(C)C)cc4OCC)=N[C@@H](c4ccc(Cl)cc4)[C@H]3c3ccc(Cl)cc3)CC2)CC1` (relative stereo) [Compound 10b, 1,9-Bis(4-(2-(4-(tert-butyl)-2-ethoxyphenyl)-cis-4,5-bis(4-chlorophenyl)-4,5-dihydro-1H-imidazole-1-carbonyl)piperazin-1-yl) nonane-1,9-dione]: 6.3 ± 1.1 µM, 5.7 ± 1.3 µM, 3.8 µM, 6.3 ± 1.2 µM and 1.6 ± 0.96 µM.
Regarding `CCOc1cc(C(C)(C)C)ccc1C1=N[C@@H](c2ccc(Cl)cc2)[C@@H](c2ccc(Cl)cc2)N1C(=O)N1CCN(C(=O)CCCCCC(=O)N2CCN(C(=O)N3C(c4ccc(C(C)(C)C)cc4OCC)=N[C@@H](c4ccc(Cl)cc4)[C@H]3c3ccc(Cl)cc3)CC2)CC1` (relative stereo) [Compound 10a, 1,7-Bis(4-(2-(4-(tert-butyl)-2-ethoxyphenyl)-cis-4,5-bis(4-chlorophenyl)-4,5-dihydro-1H-imidazole-1-carbonyl)piperazin-1-yl) heptane-1,7-dione], the IC50 in [1] stood at 2.1 µM; in series [2], 2.5 ± 1 µM; in [3], 1.5 ± 0.05 µM; in the series with A549 (lung cancer) cells (setting [4]), 2.1 ± 0.1 µM. At MDM2, the “MDM2 degradation (result in words)” value is listed as “no degradation”. The compound also yielded an inhibition constant Ki on MDM2‒P53 of 0.65 ± 0.17 µM.
With `CCOc1cc(C(C)(C)C)ccc1C1=N[C@@H](c2ccc(Cl)cc2)[C@@H](c2ccc(Cl)cc2)N1C(=O)N1CCN(C(=O)COCCOCCOCC(=O)N2CCN(C(=O)N3C(c4ccc(C(C)(C)C)cc4OCC)=N[C@@H](c4ccc(Cl)cc4)[C@H]3c3ccc(Cl)cc3)CC2)CC1` (relative stereo) [Compound 10f, 2,2′-((Oxybis(ethane-2,1-diyl))bis(oxy))bis(1-(4-(2-(4-(tert-butyl)-2-ethoxyphenyl)-cis-4,5-bis(4-chlorophenyl)-4,5-dihydro-1H-imidazole-1-carbonyl)piperazin-1-yl)ethan-1-one)], the IC50 in series [1] worked out at 4.7 ± 0.81 µM; in [2], 1.3 ± 0.1 µM; in series [3], 1.2 ± 0.2 µM; in the series with A549 (lung cancer) cells (setting [4]) it was 1.3 µM. Moreover, the “MDM2 degradation (result in words)” value at MDM2 is recorded as “dose-dependently induced MDM2 protein cleavage”. In addition, the inhibition constant Ki at MDM2‒P53 is 0.22 ± 0.07 µM. The “P53 protein expression (result in words)” value in the series with P53 is “increased the P53 protein expression”.
Consider `CC(C)C[C@@H](C=O)NC(=O)[C@H](CC(C)C)NC(=O)[C@H](CC(C)C)NC(=O)OCc1ccccc1` [MG132, reference compound] (Cbz-Leu-Leu-Leu-aldehyde), for which the “toxic effect on A549 cells (result in words)” value in the series with A549 cells (0.2 μmol/L, incubation for 24 h) is on record as “no toxic effect”.
Turning to `COc1ccc(C2=N[C@@H](c3ccc(Cl)cc3)[C@@H](c3ccc(Cl)cc3)N2C(=O)N2CCNC(=O)C2)c(OC(C)C)c1` [Compound 1, Nutlin-3, reference compound], the half-maximal inhibitory concentration (IC50) in series [1] was determined as 9.7 ± 1 µM; with HCT116 (P53‒) cells, 19 ± 0.91 µM; in series [2], 5 ± 0.9 µM; in [3] it was 8.9 ± 1 µM; in the series with A549 (lung cancer) cells (setting [4]) it was 7.9 ± 1.3 µM; in the series on A549 (lung cancer) cells (A549, read-out: IC50 A549), 9.9 ± 1.3 µM. In the series on A549 xenograft, the “tumor growth inhibition (TGI)” value is on record as 47.8%. The “MDM2 degradation (result in words)” value at MDM2 was “did not induce the degradation of MDM2”. The compound also had an apoptosis in the series on A549 cells (A549 cells) of 10.94%.
As for `CCOc1cc(C(C)(C)C)ccc1C1=N[C@@H](c2ccc(Cl)cc2)[C@@H](c2ccc(Cl)cc2)N1C(=O)N1CCN(C(=O)COCCOCC(=O)N2CCN(C(=O)N3C(c4ccc(C(C)(C)C)cc4OCC)=N[C@@H](c4ccc(Cl)cc4)[C@H]3c3ccc(Cl)cc3)CC2)CC1` (relative stereo) [Compound 10e, 2,2′-(Ethane-1,2-diylbis(oxy)) bis(1-(4-(2-(4-(tert-butyl)-2-ethoxyphenyl)-cis-4,5-bis(4-chlorophenyl)-4,5-dihydro-1H-imidazole-1-carbonyl)piperazin-1-yl)ethan-1-one)], the IC50 in series [1] worked out at 7.4 ± 0.51 µM; in series [2], 3.9 ± 0.7 µM; in series [3], 4.6 ± 0.8 µM; in the series on A549 (lung cancer) cells (setting [4]), 6.6 ± 1 µM. The Ki on MDM2‒P53 was found to be 1.5 ± 0.82 µM.
